Results from different studies.
Each line is one published result; the experiments were not run side by side.
Observed: metabolic stability

Cc1cc(S(=O)(=O)N[C@H]2CC[C@H](CN3CCN(c4ccc(C5CCC(=O)NC5=O)c(Cl)c4)CC3)CC2)ccc1Nc1ncc(C(F)(F)F)c(N2CCC[C@](C)(O)C2)n1 (some centres unmarked)  scaled CLint (rat, liver microsomes; 1 µM): < 21 mL/min/kg
Cc1ccc(N(C)c2ccc(NC(=O)CN(C)c3ccccc3N3CCCC3=O)cn2)cc1  hepatocyte CLint (rat, hepatocytes): > 92 µL/min/10⁶ cells
NCCOCC(=O)N1CCC[C@H](C(=O)NCc2nc(-c3ccc(C(F)(F)F)cc3)cs2)C1  scaled CLint (male Sprague-Dawley rat, liver microsomes; 0.5 µM): < 5.6 mL/min/kg
Cc1ccc(Nc2cnnc3ccc(-c4ccc(N5CCN(C)CC5)cc4)cc23)cn1  hepatocyte CLint (rat, hepatocytes): 15 µL/min/10⁶ cells
COCC(=O)N1CCC[C@H](C(=O)NCc2nc(-c3ccc(-c4ccccn4)cc3)cs2)C1  microsomal CLint (male Sprague-Dawley rat, liver microsomes; 0.5 µM): 104 µL/min/mg
Cc1ccc(Oc2ccc(NC(=O)COc3ccccc3N3CCCC3=O)cc2)cc1  hepatocyte CLint (rat, hepatocytes): 68 µL/min/10⁶ cells
Cc1cc(S(=O)(=O)N[C@H]2CC[C@H](CN3CCN(c4ccc(NC5CCC(=O)NC5=O)cc4F)CC3)CC2)ccc1Nc1ncc(C(F)(F)F)c(N2CCC[C@](C)(O)C2)n1 (some centres unmarked)  scaled CLint (rat, liver microsomes; 1 µM): < 21 mL/min/kg
Cc1ccc(Oc2ccc(NC(=O)CNc3ccccc3N3CCCC3=O)cc2)cc1  hepatocyte CLint (rat, hepatocytes): 58 µL/min/10⁶ cells
CNS(=O)(=O)c1ccc(Nc2ncc3cc(Cl)c(=O)n(C4CCCC4)c3n2)c(C)c1  scaled CLint (rat, liver microsomes; 1 µM): 70 mL/min/kg
N#Cc1ccc(C[C@@H](Nc2c(Nc3ccc(F)cc3)c(=O)c2=O)C(=O)N2CCc3ccccc32)cc1  microsomal CLint (rat, liver microsomes; 10 µM, pH 7.4): 46.2 µL/min/mg
CCOCC(=O)N1CCC[C@H](C(=O)NCc2nc(-c3ccc(C#N)nc3)cs2)C1  scaled CLint (male Sprague-Dawley rat, liver microsomes; 0.5 µM): 19 mL/min/kg
C[C@H]1CN(c2ccc(C3CCC(=O)NC3=O)cc2F)CCN1CC12CCC(NS(=O)(=O)c3ccc(Nc4ncc(C(F)(F)F)c(N5CCC[C@](C)(O)C5)n4)c(F)c3)(CC1)CO2 (some centres unmarked)  scaled CLint (rat, liver microsomes; 1 µM): < 21 mL/min/kg
N#Cc1ccc(C[C@H](Nc2nnc(-c3ccc(Br)cc3)s2)C(=O)N2CCc3ccccc32)cc1  microsomal CLint (rat, liver microsomes; 10 µM, pH 7.4): 46.2 µL/min/mg
CC(C)N(c1ccc(C#N)cc1)c1ccc(NC(=O)CN(C)c2ccccc2N2CCCC2=O)cn1  hepatocyte CLint (rat, hepatocytes): 92 µL/min/10⁶ cells
Cc1cc(S(=O)(=O)NC2CCC(CC3CCN(c4ccc(C5CCC(=O)NC5=O)cc4)CC3)CC2)ccc1Nc1ncc(C(F)(F)F)c(N2CCC[C@](C)(O)C2)n1 (some centres unmarked)  scaled CLint (rat, liver microsomes; 1 µM): < 21 mL/min/kg
N#Cc1ccc(-c2csc(CNC(=O)[C@H]3CCCN(C(=O)COCCF)C3)n2)cc1  microsomal CLint (male Sprague-Dawley rat, liver microsomes; 0.5 µM): 40 µL/min/mg
C[C@]1(O)CCCN(c2nc(Nc3ccc(S(=O)(=O)N[C@@H]4CCN(CC5CCN(c6ccc(C7CCC(=O)NC7=O)cc6F)CC5)C[C@H]4F)cc3F)ncc2C(F)(F)F)C1 (some centres unmarked)  scaled CLint (rat, liver microsomes; 1 µM): < 21 mL/min/kg
Cc1ccc(N(c2ccc(NC(=O)CN(C)c3ccccc3N3CCCC3=O)cc2)C(C)C)cc1  hepatocyte CLint (rat, hepatocytes): > 92 µL/min/10⁶ cells
COc1cnc(Nc2cnnc3ccc(-c4ccc(N5CCN(C)CC5)cc4)cc23)nc1  hepatocyte CLint (rat, hepatocytes): > 300 µL/min/10⁶ cells
N#Cc1ccc(-c2csc(CNC(=O)[C@H]3CCCN(C(=O)N4CCCC4)C3)n2)cc1  microsomal CLint (male Sprague-Dawley rat, liver microsomes; 0.5 µM): 223 µL/min/mg
Cc1ccc(-c2nnc(N[C@@H](Cc3ccc(C#N)cc3)C(=O)N3CCc4ccccc43)o2)cc1  microsomal CLint (rat, liver microsomes; 10 µM, pH 7.4): 49.5 µL/min/mg
CNS(=O)(=O)c1ccc(Nc2ncc(C(F)(F)F)c(N3CCC[C@](C)(O)C3)n2)c(C)c1  scaled CLint (rat, liver microsomes; 1 µM): 40 mL/min/kg
Cc1ccc(Oc2ccc(NC(=O)CNc3ccccc3-n3cncn3)cc2)cc1  hepatocyte CLint (rat, hepatocytes): 46 µL/min/10⁶ cells
CNS(=O)(=O)c1ccc(Nc2ncc(C(F)(F)F)c([C@H]3CC[C@@](C)(O)CC3)n2)c(C)c1  scaled CLint (rat, liver microsomes; 1 µM): < 21 mL/min/kg
Cc1ccc(N(C)c2ccc(NC(=O)CN(C)c3cc(F)ccc3N3CCCC3=O)cc2)cc1  hepatocyte CLint (rat, hepatocytes): 91 µL/min/10⁶ cells
CCOCC(=O)N1CCC[C@H](C(=O)NCc2nc(-c3ccc(C)nc3)cs2)C1  microsomal CLint (male Sprague-Dawley rat, liver microsomes; 0.5 µM): 19 µL/min/mg
N#Cc1ccc(C[C@H](NC(=O)c2cc3cc(F)ccc3[nH]2)C(=O)N2CCc3ccccc32)cc1  microsomal CLint (rat, liver microsomes; 10 µM, pH 7.4): 9.1 µL/min/mg
CNc1ccc(C(N)=O)cn1  hepatocyte CLint (male Wistar rat, hepatocytes; 1 µM, pH 7.4): 2.9 µL/min/10⁶ cells
CCONC(=O)N1CCC[C@H](C(=O)NCc2nc(-c3ccc(C#N)cc3)cs2)C1  microsomal CLint (male Sprague-Dawley rat, liver microsomes; 0.5 µM): 33 µL/min/mg
COc1cc(-c2cc(C(C)=O)n3ccccc23)c(OC)cc1Cn1ccnc1  scaled CLint (rat, liver microsomes; 1 µM, pH 7.4): 145 mL/min/kg
O=C(NCc1nc(-c2ccc(C(F)(F)F)cc2)cs1)[C@H]1CCCN(C(=O)CO[C@H]2CCCNC2)C1  microsomal CLint (male Sprague-Dawley rat, liver microsomes; 0.5 µM): 3.6 µL/min/mg
COc1cc(NC(=O)Cn2cc(Cl)c3ccc(-c4cnn(C)c4)cc32)cc(OC)c1OC  hepatocyte CLint (rat, hepatocytes): < 1 µL/min/10⁶ cells
